Values after ≈ are worked out from the molar mass of the structure shown. Active and inactive are the calls of the source. The rule behind the calls is not given here.
Columns and labels:
Human alphaherpesvirus 2 [1] = test: Antiviral activity against HSV2 G in human E6SM cells assessed as reduction of virus-induced cytopathogenicity; format: functional; details: Human alphaherpesvirus 2, G
In short: (§1)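 Confluent cell monolayers (E6SM, HEL, HeLa or Vero, per line) inoculated with 100 CCID50 virus; 1 h adsorption, residual virus removed, then incubated with compound at 400, 200, 100 … µg/ml. Cytopathicity scored once complete in untreated virus controls; MIC = concentration inhibiting virus-induced cytopathicity.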

Coxsackievirus B4 [2] = test: Antiviral activity against Coxsackie virus B4 in african green monkey Vero cells assessed as reduction of virus-induced cytopathogenicity; format: functional; details: Enterovirus B; in short: as §1
Punta Toro virus = test: Antiviral activity against Punta Toro virus in african green monkey Vero cells assessed as reduction of virus-induced cytopathogenicity; format: functional; in short: as §1
[3] = tested on: Respiratory syncytial virus; test: Antiviral activity against respiratory syncytial virus in human HeLa cells assessed as inhibition of virus-induced cytopathogenicity; format: functional; in short: as §1
Human betaherpesvirus 5 [4] = test: Antiviral activity against human cytomegalovirus Davis infected HEL cells assessed as reduction in virus plaque formation; format: functional, organism-based; details: Human betaherpesvirus 5, Davis
Human alphaherpesvirus 2 [5] = test: Antiviral activity against HSV2 G in human HEL cells assessed as reduction of virus-induced cytopathogenicity; format: functional; details: Human alphaherpesvirus 2, G; in short: as §1
[6] = Cytotoxicity against human MT4 cells by MTT assay; format: cell-based
In short: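 Mock-infected MT-4 cells (6 × 10⁵ cells/ml) with serial five-fold compound dilutions in triplicate; MTT reduction read at 540 and 690 nm after 5 days, median OD of three wells; CC50 = concentration reducing OD540 of mock-infected control by 50%.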

Human alphaherpesvirus 3 [7] = test: Antiviral activity against TK+ VZV OKA infected HEL cells assessed as reduction in virus plaque formation; format: functional, organism-based; details: Human alphaherpesvirus 3, OKA
[8] = Cytotoxicity against human HeLa cells; format: cell-based
In short: (§2)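 Uninfected cell cultures exposed to test compounds alongside antiviral assays; minimum cytotoxic concentration (MCC) = concentration causing a microscopically detectable alteration of cell morphology.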

[9] = tested on: Human immunodeficiency virus 2; test: Antiviral activity against HIV2 ROD in human MT4 cells assessed as protection against virus-induced cytopathogenicity by MTT assay; format: functional, organism-based; set-up: Activity: concentration or dose not given beside the values; details: for IC50: Human immunodeficiency virus 2, ROD, MT4
In short: (§3)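 MT-4 cells at 6 × 10⁵ cells/ml infected with HIV-1 IIIB or HIV-2 ROD at 100–300 CCID50; compounds in serial five-fold dilutions, triplicate mock- and virus-infected wells. MTT viability read at 540 and 690 nm after 5 days, median OD of three wells; EC50 = 50% protection from viral cytopathic effect.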

[10] = Cytotoxicity against human HEL cells assessed as alteration of cell morphology; format: cell-based; in short: as §2
Human alphaherpesvirus 1 [11] = test: Antiviral activity against HSV1 KOS in human HEL cells assessed as reduction of virus-induced cytopathogenicity; format: functional; details: Human alphaherpesvirus 1, KOS; in short: as §1
Human alphaherpesvirus 3 [12] = test: Antiviral activity against TK- VZV 07/1 infected HEL cells assessed as reduction in virus plaque formation; format: functional, organism-based; details: Human alphaherpesvirus 3, 07/1, HEL
[13] = (§4) Cytotoxicity against human E6SM cells; format: cell-based; details: E6SM cells; in short: as §2
Human respirovirus 3 = test: Antiviral activity against Parainfluenza 3 virus in african green monkey Vero cells assessed as reduction of virus-induced cytopathogenicity; format: functional; in short: as §1
[14] = tested on: Mycobacterium tuberculosis; test: Antitubercular activity against Mycobacterium tuberculosis H37Rv at 6.25 ug/ml by MABA assay; format: functional
Coxsackievirus B4 [15] = test: Antiviral activity against Coxsackie virus B4 in human HeLa cells assessed as inhibition of virus-induced cytopathogenicity; format: functional; details: Enterovirus B; in short: as §1
[16] = tested on: Mammalian orthoreovirus 1; test: Antiviral activity against Reo virus 1 in african green monkey Vero cells assessed as reduction of virus-induced cytopathogenicity; format: functional; in short: as §1
Human betaherpesvirus 5 [17] = test: Antiviral activity against human cytomegalovirus AD169 infected HEL cells assessed as reduction in virus plaque formation; format: functional, organism-based; details: Human betaherpesvirus 5, AD169, HEL
Vero = test: Cytotoxicity against african green monkey Vero cells; format: cell-based; details: chlorocebus sabaeus; in short: as §2
Human alphaherpesvirus 1 [18] = test: Antiviral activity against thymidine kinase deficient and acyclovir resistant HSV1 KOS in human HEL cells assessed as reduction of virus-induced cytopathogenicity; format: functional; details: Human alphaherpesvirus 1, KOS; in short: as §1
Sindbis virus = test: Antiviral activity against Sindbis virus in african green monkey Vero cells assessed as reduction of virus-induced cytopathogenicity; format: functional; in short: as §1
[19] = tested on: Vesicular stomatitis virus; test: Antiviral activity against in Vesicular stomatitis virus in human E6SM cells assessed as reduction of virus-induced cytopathogenicity; format: functional; in short: as §1
[20] = tested on: Vesicular stomatitis virus; test: Antiviral activity against in Vesicular stomatitis virus in human HEL cells assessed as reduction of virus-induced cytopathogenicity; format: functional; in short: as §1
[21] = tested on: Vesicular stomatitis virus; test: Antiviral activity against vesicular stomatitis virus in human HeLa cells assessed as inhibition of virus-induced cytopathogenicity; format: functional; in short: as §1
Human alphaherpesvirus 1 [22] = test: Antiviral activity against HSV1 KOS in human E6SM cells assessed as reduction of virus-induced cytopathogenicity; format: functional; details: Human alphaherpesvirus 1, KOS; in short: as §1
[23] = Cytotoxicity against human HEL cells assessed as reduction of cell growth; format: cell-based
In short: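 HEL cells; CC50 = compound concentration reducing cell growth by 50%.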

Human alphaherpesvirus 1 [24] = test: Antiviral activity against thymidine kinase deficient and acyclovir resistant HSV1 KOS in human E6SM cells assessed as reduction of virus-induced cytopathogenicity; format: functional; details: Human alphaherpesvirus 1, KOS; in short: as §1
[25] = tested on: Human immunodeficiency virus 1; test: Antiviral activity against HIV1 3B in human MT4 cells assessed as protection against virus-induced cytopathogenicity by MTT assay; format: functional, organism-based; set-up: Activity: concentration or dose not given beside the values; details: for IC50: Human immunodeficiency virus 1, 3B, MT4; in short: as §3
E6SM = test: as §4; format: cell-based; details: e6sm; in short: as §2

Row | SMILES | MIC (Human alphaherpesvirus 2 [1]) [µg/mL] | MIC (Coxsackievirus B4 [2]) [µg/mL] | MIC (Punta Toro virus) [µg/mL] | MIC [3] [µg/mL] | MIC (Human alphaherpesvirus 2 [5]) [µg/mL] | CC50 [6] [µg/mL] | MCC [8] [µg/mL] | Activity [9] [%] | IC50 [9] [µg/mL] | MCC [10] [µg/mL] | MIC (Human alphaherpesvirus 1 [11]) [µg/mL] | MIC (Human respirovirus 3) [µg/mL] | MIC (Coxsackievirus B4 [15]) [µg/mL] | MIC [16] [µg/mL] | Activity (Vero) | MIC (Human alphaherpesvirus 1 [18]) [µg/mL] | MIC (Sindbis virus) [µg/mL] | MIC [19] [µg/mL] | MIC [20] [µg/mL] | MIC [21] [µg/mL] | also measured
1 | CCn1c(COc2ccc(NC(=S)Nc3ccccc3)cc2)n[nH]c1=S | > 80 | 48 (≈ 125 µM) | > 80 | > 80 | > 80 | 31.9 (≈ 82.8 µM) | 400 | 25.5 | > 31.4 | 400 | > 80 | > 80 | > 80 | > 80 | >= 80 ug ml-1 | > 80 | > 80 | > 80 | > 80 | 80 (≈ 208 µM) | EC50 (Human betaherpesvirus 5 [4]): 37 µg/mL (≈ 96 µM); EC50 (Human alphaherpesvirus 3 [7]): 29 µg/mL (≈ 75.2 µM); EC50 (Human alphaherpesvirus 3 [12]): 34 µg/mL (≈ 88.2 µM); MCC [13]: 400 µg/mL; inhibition at 6.25 µg/mL [14]: 76%; EC50 (Human betaherpesvirus 5 [17]): 41 µg/mL (≈ 106 µM); MIC (Human alphaherpesvirus 1 [22]): > 80 µg/mL; CC50 [23]: > 50 µg/mL; MIC (Human alphaherpesvirus 1 [24]): > 80 µg/mL; Activity [25]: 26.5%; IC50 [25]: > 27.2 µg/mL
2 | CCn1c(COc2ccc(NC(=S)NC)cc2)n[nH]c1=S | > 400 | > 80 | > 80 | > 80 | > 400 | 76.8 (≈ 237 µM) | 400 | 2 | > 77.9 | > 400 | > 400 | > 80 | > 80 | > 80 | 400 µg/mL | > 400 | > 80 | > 400 | > 400 | > 80 | EC50 (Human betaherpesvirus 5 [4]): > 100 µg/mL; EC50 (Human alphaherpesvirus 3 [7]): > 100 µg/mL; EC50 (Human alphaherpesvirus 3 [12]): 88 µg/mL (≈ 272 µM); MCC [13]: > 400 µg/mL; Activity [14]: inactive; EC50 (Human betaherpesvirus 5 [17]): 63 µg/mL (≈ 195 µM); MIC (Human alphaherpesvirus 1 [22]): > 400 µg/mL; CC50 [23]: > 50 µg/mL; MIC (Human alphaherpesvirus 1 [24]): > 400 µg/mL; Activity [25]: 1.5%; IC50 [25]: > 68.1 µg/mL
3 | CCCCCCNC(=S)Nc1ccc(-c2n[nH]c(=S)n2CCCCCC)cc1 | > 3.2 | > 3.2 | > 3.2 | > 3.2 | > 3.2 | 1.71 (≈ 4.07 µM) | 16 | 1 | > 1.71 | 16 | > 3.2 | > 3.2 | > 3.2 | > 3.2 | 16 µg/mL | > 3.2 | > 3.2 | > 3.2 | > 3.2 | > 3.2 | Activity (E6SM): 16 µg/mL; MIC (Human alphaherpesvirus 1 [22]): > 3.2 µg/mL; MIC (Human alphaherpesvirus 1 [24]): > 3.2 µg/mL; Activity [25]: 3%; IC50 [25]: > 1.71 µg/mL
4 | Cn1c(COc2ccc(NC(=S)Nc3ccccc3)cc2)n[nH]c1=S | > 80 | > 80 | > 80 | > 400 | > 80 | ≥ 87.8 | > 400 | 6.5 | > 87.8 | 400 | > 80 | > 80 | > 400 | > 80 | 400 µg/mL | > 80 | > 80 | > 80 | > 80 | > 400 | EC50 (Human betaherpesvirus 5 [4]): 49 µg/mL (≈ 132 µM); EC50 (Human alphaherpesvirus 3 [7]): 33 µg/mL (≈ 88.8 µM); EC50 (Human alphaherpesvirus 3 [12]): 38 µg/mL (≈ 102 µM); MCC [13]: 400 µg/mL; inhibition at 6.25 µg/mL [14]: 70%; EC50 (Human betaherpesvirus 5 [17]): 66 µg/mL (≈ 178 µM); MIC (Human alphaherpesvirus 1 [22]): > 80 µg/mL; CC50 [23]: > 50 µg/mL; MIC (Human alphaherpesvirus 1 [24]): > 80 µg/mL; Activity [25]: 3.5%; IC50 [25]: > 98.9 µg/mL
